Compound activity deposited in PubChem BioAssay by several laboratories.
EphB4 antag: EphB4-ephrin-B2 interaction antagonists, primary screen, biochemical, TNYL-RAW peptide probe, fluorescence polarization; actives 0.15% (n = 97,000); inhibition, % at 7 µM; Ephrin type-B receptor 4 (Homo sapiens), P54760; EphB4 LBD / TNYL-RAW-Alexa532 peptide; AID 720, 2007;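 active = inhibition above the screen-wide mean inhibition plus 3 SD, cut at about 15% in these data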;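 also: 0% = DMSO wells and 100% = excess unlabeled TNYL-RAW peptide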
Target sequence (P54760 whole entry, looked up, the tested form may be a part): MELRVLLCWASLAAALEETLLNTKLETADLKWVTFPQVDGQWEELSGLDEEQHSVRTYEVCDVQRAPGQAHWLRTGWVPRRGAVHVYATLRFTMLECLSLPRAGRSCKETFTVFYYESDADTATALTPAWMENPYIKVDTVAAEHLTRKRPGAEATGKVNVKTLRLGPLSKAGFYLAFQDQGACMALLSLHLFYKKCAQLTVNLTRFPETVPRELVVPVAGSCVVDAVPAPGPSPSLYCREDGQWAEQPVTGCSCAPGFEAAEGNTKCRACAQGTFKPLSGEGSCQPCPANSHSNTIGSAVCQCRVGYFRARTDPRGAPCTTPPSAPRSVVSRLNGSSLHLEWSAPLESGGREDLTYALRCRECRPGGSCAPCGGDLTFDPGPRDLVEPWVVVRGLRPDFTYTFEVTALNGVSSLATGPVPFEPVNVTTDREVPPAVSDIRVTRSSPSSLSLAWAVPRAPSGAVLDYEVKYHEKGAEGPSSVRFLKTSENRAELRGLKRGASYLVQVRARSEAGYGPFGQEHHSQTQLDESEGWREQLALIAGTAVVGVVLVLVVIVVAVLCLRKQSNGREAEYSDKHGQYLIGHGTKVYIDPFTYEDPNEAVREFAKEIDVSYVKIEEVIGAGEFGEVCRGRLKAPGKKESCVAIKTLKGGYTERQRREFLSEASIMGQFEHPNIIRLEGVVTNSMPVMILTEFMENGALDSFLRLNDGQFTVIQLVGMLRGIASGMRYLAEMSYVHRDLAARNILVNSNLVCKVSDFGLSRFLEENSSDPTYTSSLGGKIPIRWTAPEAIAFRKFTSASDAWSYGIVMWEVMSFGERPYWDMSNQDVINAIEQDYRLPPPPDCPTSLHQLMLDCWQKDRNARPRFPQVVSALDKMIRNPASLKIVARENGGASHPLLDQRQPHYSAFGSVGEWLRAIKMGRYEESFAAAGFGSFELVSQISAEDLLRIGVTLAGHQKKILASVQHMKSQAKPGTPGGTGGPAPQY
PLK1 kinase inh: human PLK1 kinase inhibitors, primary screen, biochemical, TR-FRET; Serine/threonine-protein kinase PLK1 (Homo sapiens), P53350; recombinant PLK1 kinase, TR-FRET peptide phosphorylation; inhibition, % at 10 µM; actives 0.53% (n = 97,000); AID 619, 2007;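 active = inhibition of 50% or more in the single-concentration screen; inactive = inhibition below 50%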;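 also: 0% = DMSO max control and 100% = H-89 dihydrochloride min control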
PostGolgi ctrl: growth inhibition of yeast control strain, primary screen, counter-screen for post-Golgi transport modulator project; actives 5% (n = 98,000); efflux-deficient yeast background strain, growth absorbance A615, 16 h; inhibition, % at 10 µM; AID 738, 2007
Rev-RRE block: HIV-1 Rev-RRE binding inhibitors, primary screen, biochemical, FRET, protein-RNA interaction. inhibition, % at 8 µM. AID 704, 2007. Rev peptide-RRE RNA binding. actives 0.79% (n = 97,000). P05866;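 active = inhibition above the screen-wide mean plus 3 SD, cut at about 35% in these data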;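 also: 0% = median DMSO wells and 100% = median Neomycin B control wells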
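Probe or stimulus: fluorescein-Rev peptide as binding partner; assay system: Cy5-tagged RRE RNA duplex with fluorescein-tagged Rev peptide; timing: 5 min compound–RNA preincubation, then 15 min with peptide, 25 °C; medium: HEPES pH 7.5 buffer with KCl, MgCl2, NaCl and EDTA; signal: fluorescein-to-Cy5 FRET, 480 nm excitation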
PostGolgi yeast: phenotypic screen on post-Golgi transport, primary screen | post-Golgi transport phenotypic cell assay | inhibition, % at 10 µM | actives 0.9% (n = 98,000);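 also: yeast cells grown in 1536-well plates; yeast grown about 18 h at 30C before absorbance read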
PLK1 PBD inh: Plk1 polo box domain binding inhibitors, primary screen, biochemical, fluorescence polarization | Serine/threonine-protein kinase PLK1 (Homo sapiens), P53350 | Plk1 PBD phosphopeptide binding | inhibition, %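 (tested at about 20 µM)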 | actives 0.13% (n = 97,000) | AID 693, 2007; in the data active = inhibition above about 34%, passing the limit was not always enough
PLK1 inh conf: PLK1 kinase activity inhibitors, confirmation, biochemical, TR-FRET, duplicate runs. shares compounds with PLK1 kinase inh. recombinant PLK1 kinase, TR-FRET peptide phosphorylation. inhibition, % at 10 µM. actives 20% (n = 210). AID 744, 2007;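 active = inhibition at or above 50% in each of two repeat confirmation tests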;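 also: 0% = DMSO max control and 100% = H-89 kinase-blocked min control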
TR-FRET interf: compound interference with Plk1 assay readout, artefact control for Plk1 kinase inhibitor project, biochemical, TR-FRET, compound added post-reaction | AID 756, 2007 | inhibition (interference), % at 10 µM | 210 tested, under 10 active | shares compounds with PLK1 kinase inh;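 active = both duplicate runs show 50% or greater inhibition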;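 also: 0% = DMSO max control and 100% = H-89 min control inhibited reaction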
An asterisk follows results filed as active; nt = not tested or not shown. Hits are enriched below; roughly 6.4% of the tested compounds scored in any of these assays. Rule as the data show it, unless noted: active = inhibition above about 30%; inactive = the rest.

SMILES	EphB4 antag	PLK1 kinase inh	PostGolgi ctrl	Rev-RRE block	PostGolgi yeast	PLK1 PBD inh	PLK1 inh conf	TR-FRET interf
COc1ccc(C(=O)OCC(=O)c2ccccc2)cc1S(=O)(=O)N1CCOCC1	-6.1	-1.8	-4.5	10.3	6.2	-15.9	nt	nt
COC(=O)CSc1nc2ccccc2o1	0.4	-8.3	-3.2	8.9	4.2	2.2	nt	nt
CCOC(=O)c1sc2nc[nH]c(=O)c2c1C	-5.7	78.8*	10.6	10.7	-2.4	-23.1	73.0*	-15.5
O=c1ccc2cc3c([nH]c4ccc(Br)cc43)oc-2c1O	11.2	71.3*	-11.0	36.7*	4.6	5.5	22.1	-20.4
O=c1cc(N2CCN(c3ccc(F)cc3)CC2)[nH]c(=O)n1Cc1ccc(F)cc1	3.3	-7.3	20.7	-0.4	5.2	13.3	nt	nt
COc1cc(C2C(C(=O)OC(C)C)=C(C)Nc3ncnn32)cc(OC)c1OC (centres undefined)	-9.5	81.2*	21.0	-2.0	-4.8	-9.0	-4.2	-48.7
CCOc1cc(C2NC(=O)NC(C)=C2C(C)=O)cc(Cl)c1OCC(=O)O (centres undefined)	-0.2	-7.5	0.1	5.4	-6.5	-26.2	nt	nt
Cc1cc(NCCO)nc(N2CCOCC2)n1	5.5	-7.3	20.5	3.4	9.3	-35.3	nt	nt
Cc1c(NC(=O)C(C)N2C(=O)C3C4C=CC(C4)C3C2=O)c(=O)n(-c2ccccc2)n1C (centres undefined)	-5.6	70.8*	5.8	7.5	-3.1	-19.5	-5.7	-47.5
Nc1ncnc(Nc2ccccc2C(F)(F)F)n1	6.1	71.8*	3.6	7.8	6.9	-6.2	69.8*	-43.5
Cc1ccc(NC(=S)N2CCC(c3nc4ccccc4s3)CC2)cc1	5.8	-5.8	10.2	-3.1	0.7	-1.9	nt	nt
CC1(c2ccccc2)NC(=O)N(CC(=O)Nc2ccc3c(c2)OCO3)C1=O (centres undefined)	5.3	90.7*	3.2	10.3	-8.0	-0.7	-10.5	-52.3
COC(=O)C1C2C=CC3(CN(c4cccc(Cl)c4)C(=O)C13)O2 (centres undefined)	5.1	74.1*	12.1	13.0	0.6	-33.9	-2.3	-50.4
COc1ccc(S(=O)(=O)N2CCC(C(=O)Nc3cccc(Cl)c3)CC2)cc1OC	-6.8	5.3	-2.3	13.0	-2.1	-5.2	nt	nt
c1ccc2c(c1)ncn2CCN1CCCCC1	0.1	-2.1	nt	2.7	nt	-2.1	nt	nt
COCCn1c(SCC(=O)Nc2cc(C)on2)nnc1-c1c[nH]c2ccccc12	-3.2	70.6*	4.2	3.7	-4.0	-2.1	0.1	-51.2
COCCn1c(SCc2cccnc2)nnc1-c1c[nH]c2ccccc12	-0.1	75.1*	5.2	1.2	3.3	-20.5	-8.8	-47.3
CCOc1ccc(NC(=O)c2cn(-c3ccc(OCC)cc3)c(=O)c3cc(OC)c(OC)cc23)cc1	1.6	-12.0	-1.5	0.5	-9.5	-12.0	nt	nt
CC(=O)Nc1ccc(S(=O)(=O)N2CCCN(S(=O)(=O)c3ccc(NC(C)=O)cc3)CC2)cc1	6.0	-17.1	0.8	8.1	6.4	-1.6	nt	nt
COc1cc(-c2nnc(SCc3cc(=O)oc4cc(O)c(O)cc34)o2)cc(OC)c1OC	-3.3	76.5*	9.7	-19.7	6.9	1.8	26.0	1.4
Cc1ccc(N(C)C(=O)N2CCN(S(=O)(=O)c3ccc(C)cc3)CC2)cc1	0.8	72.4*	28.4	5.0	-4.8	2.4	3.0	-49.9
O=C(CSc1nc(O)c(Cc2ccccc2)c(=O)n1-c1ccccc1)N1CCOCC1	4.8	-13.4	14.1	0.8	-0.7	-1.6	nt	nt
COn1c2c(c3c4nonc4ccc31)CCCC2	0.3	8.2	-1.7	15.2	15.0	12.5	nt	nt
Cc1ccc(N=C(NOC(=O)c2ccccc2)c2nonc2N)c(C)c1	-3.0	-5.0	28.6	20.7	-5.4	10.4	nt	nt
Cc1ccccc1Nc1nc(N)nc(CSc2nc3ccccc3c(=O)n2CCCO)n1	nt	nt	4.7	nt	-6.3	nt	nt	nt
SMILES	EphB4 antag	PLK1 kinase inh	PostGolgi ctrl	Rev-RRE block	PostGolgi yeast	PLK1 PBD inh	PLK1 inh conf	TR-FRET interf
Cc1cc(C)c(NC(=O)c2ccc(S(=O)(=O)N3CCOCC3)cc2)c(C)c1	-5.0	72.3*	5.5	6.2	-3.2	-2.9	-10.6	-48.4
CCOC(=O)c1c(C)n(C)c2ccc(OCC(O)CN3CCN(C)CC3)cc12 (centres undefined)	3.3	75.2*	6.2	11.2	2.2	9.3	-6.8	-43.9
Nc1[nH]ncc1C(=O)Nc1cccc(C(F)(F)F)c1	-2.9	77.5*	12.1	1.3	-13.8	-0.1	74.9*	-53.8
OCCN1CCN(c2ncnc3ccc(Br)cc23)CC1	-0.2	79.3*	6.7	5.0	0.7	-10.9	14.7	-41.1
COc1cc(/C=C(\C#N)c2[nH]nc(N)c2C#N)cc(OC)c1O	4.2	77.9*	10.8	22.4	3.4	-17.9	65.6*	-47.9
CC(=O)N=c1sc2ccccc2n1C	2.0	-8.0	-0.6	12.6	1.1	24.2	nt	nt
CCn1c(SCC(=O)N2CCOCC2)nc(O)cc1=O	-8.5	71.4*	3.8	1.6	-6.4	-13.4	-15.4	-51.4
CCC(c1nnc(SCC(=O)Nc2nnc(-c3ccccc3)o2)n1Cc1ccccc1)N(C)C (centres undefined)	-2.4	-6.2	-1.7	3.2	15.6	12.2	nt	nt
Cc1nn2c(=O)cc(CSc3nc4ccccc4[nH]3)nc2s1	-7.5	74.0*	5.1	1.3	-1.1	-20.3	-13.1	-59.7
O=C(O)CCC(=O)Nc1nc2ccccc2s1	4.5	-9.8	-2.5	9.3	15.2	10.6	nt	nt
COc1ccc(-c2c3c(=O)n(C)c(=O)n(C)c3cn2-c2cc(OC)ccc2OC)cc1	0.7	-5.3	0.0	1.3	3.0	9.5	nt	nt
O=S(=O)(NCC1CCCO1)c1ccc2c(c1)OCCO2 (centres undefined)	4.7	-9.4	-3.2	4.3	1.6	3.2	nt	nt
Cn1c(=O)[nH]c(=O)c2c1nc(N1CCN(Cc3ccccc3)CC1)n2CCCc1ccccc1	-4.5	-5.5	22.8	-1.1	-4.8	-16.4	nt	nt
COCCCNC(=O)c1ccc(CS(=O)(=O)c2ccc(Br)cc2)o1	2.3	74.9*	13.8	7.2	16.1	-16.3	-5.5	-49.5
CCCc1cc(C(N)=O)c(NC(C)=O)s1	5.7	15.9	0.7	6.6	-16.2	-16.1	nt	nt
